The IC50 is the midpoint of a concentration-inhibition curve. The low end stands for inhibition by little substance, the high end for a need for much substance.

In data set [1] the test system is HL-60. As to the kind of experiment: In vitro growth inhibition against human leukemia HL-60 cell line. It counts as functional, cell-based. In a few lines: (§1)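 HL-60 cells were seeded at 5×10^4 cells/mL in RPMI 1640 with 10% heat-inactivated FBS, penicillin and streptomycin, at 37 °C in 5% CO2. Cells were exposed for 72 h to six or seven drug concentrations, run in duplicate. Viability was read by XTT-tetrazolium microculture absorbance, and IC50 was derived from median-effect plot analysis.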

Data set [2] has as its system Mus musculus. Briefly: […] anticancer activity against B6D2F-1 mice bearing P388 leukemia measured by the increase in lifespan(%) at an intravenous dose of 18(mg/kg). It counts as functional. In a few lines:
(§2)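 Male B6D2F1 mice, 8 weeks old, 20–25 g. P388/0 ascites cells (0.2 mL, ascites:saline 1.10) were implanted iv on day 0, and the tumor grew in the liver. Drug was given iv by tail vein on days 1, 3, 5, 7 and 9 (Q2Dx5), with 4–5 mice per group. Survival time was scored as 8 a.m. (0.0), 1 p.m. (0.25) or 5 p.m. (0.5) deaths. %ILS was averaged against untreated controls, and toxic deaths were counted.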

Data set [3] deals with Mus musculus. Briefly: […] anticancer activity against B6D2F-1 mice bearing P388 leukemia measured by the average body weight(g) after day 1 at an intravenous dose of 12(mg/kg).
For data set [4], the system named is Mus musculus. As to the kind of experiment: […] anticancer activity against B6D2F-1 mice bearing P388 leukemia measured by the increase in lifespan(%) at an intravenous dose of 8(mg/kg).. It counts as functional. In a few lines:
as §2

The test system of data set [5] is Mus musculus. As to the kind of experiment: […] anticancer activity against B6D2F-1 mice bearing P388 leukemia measured by the Average survival time(day+/-SD) at an intravenous dose of 12(mg/kg). It counts as functional. In a few lines:
as §2

The subject of data set [6] is Mus musculus. Briefly: […] anticancer activity against B6D2F-1 mice bearing P388 leukemia measured by the average weight change(g) after day 7 at an intravenous dose of 18(mg/kg). The format is functional. In a few lines: (§3)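 Male B6D2F1 mice (8 weeks old, 20–25 g) were implanted iv on day 0 with P388/0 ascites cells (0.2 mL; ascites:saline 1.10), which grew in the liver. Drug was given iv via the tail vein, Q2Dx5, on days 1, 3, 5, 7 and 9. Groups had 4–5 mice. Day 1 value is mean body weight; later days are weight change.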

In data set [7] the test system is Mus musculus. As to the kind of experiment: […] anticancer activity against B6D2F-1 mice bearing P388 leukemia measured by the average weight change(g) after day 11 at an intravenous dose of 12(mg/kg). It counts as functional. The procedure, abridged: as §3
Data set [8] relates to Mus musculus. As to the kind of experiment: […] anticancer activity against B6D2F-1 mice bearing P388 leukemia measured by the average weight change(g) after day 9 at an intravenous dose of 12(mg/kg). The format is functional. The procedure, abridged:
(§4)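 Male B6D2F1 mice (8 weeks old, 20–25 g) were implanted iv on day 0 with P388/0 ascites cells (0.2 mL; ascites:saline = 1.10). Tumor grew in the liver. Drug was given iv via the tail vein, Q2Dx5, on days 1, 3, 5, 7 and 9. Body weight was recorded on days 1, 7, 9 and 11 and reported as the average change (g).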

For data set [9], the system named is Mus musculus. As to the kind of experiment: […] anticancer activity against B6D2F-1 mice bearing P388 leukemia measured by the average weight change(g) after day 7 at an intravenous dose of 12(mg/kg). The format is functional. The procedure, abridged: as §3
For data set [10], the system named is Mus musculus. Briefly: […] anticancer activity against B6D2F-1 mice bearing P388 leukemia measured by the average weight change(g) after day 9 at an intravenous dose of 8(mg/kg). It counts as functional. The procedure, abridged: as §4
Data set [11] relates to Mus musculus. As to the kind of experiment: […] anticancer activity against B6D2F-1 mice bearing P388 leukemia measured by the average body weight(g) after day 1 at an intravenous dose of 18(mg/kg).
The subject of data set [12] is Mus musculus. As to the kind of experiment: […] anticancer activity against B6D2F-1 mice bearing P388 leukemia measured by the average survival time(day+/-SD) at an intravenous dose of 8(mg/kg).. The format is functional. The procedure, abridged:
as §2

Data set [13] concerns Mus musculus. As to the kind of experiment: […] anticancer activity against B6D2F-1 mice bearing P388 leukemia measured by the average body weight(g) after day 1 at an intravenous dose of 8(mg/kg).
The test system of data set [14] is Mus musculus. Briefly: […] anticancer activity against B6D2F-1 mice bearing P388 leukemia measured by the Average survival time(day+/-SD) at an intravenous dose of 18(mg/kg). The format is functional. The procedure, abridged: as §2
Data set [15] deals with Mus musculus. Briefly: […] anticancer activity against B6D2F-1 mice bearing P388 leukemia measured by the increase in lifespan(%) at an intravenous dose of 12(mg/kg). The format is functional. The procedure, abridged:
as §2

Data set [16] concerns Mus musculus. Briefly: […] anticancer activity against B6D2F-1 mice bearing P388 leukemia measured by the average weight change(g) after day 11 at an intravenous dose of 8(mg/kg). It counts as functional. The procedure, abridged:
as §3

Data set [17] relates to Mus musculus. Briefly: […] anticancer activity against B6D2F-1 mice bearing P388 leukemia measured by the average weight change(g) after day 7 at an intravenous dose of 8(mg/kg). The format is functional. In a few lines:
as §4

The test system of data set [18] is Mus musculus. As to the kind of experiment: […] anticancer activity against B6D2F-1 mice bearing P388 leukemia measured by the average body weight(g) after day 1 at an intravenous dose of 22(mg/kg).
Data set [19] has as its system HL-60. Briefly: In vitro inhibition of human leukemic HL-60 cell growth in culture. It counts as functional, cell-based. The procedure, abridged:
as §1

Data set [20] relates to Mus musculus. As to the kind of experiment: […] anticancer activity against B6D2F-1 mice bearing P388 leukemia measured by the average body weight(g) after day 1 at an intravenous dose of 30(mg/kg).
Data set [21] deals with Mus musculus. As to the kind of experiment: […] anticancer activity against B6D2F-1 mice bearing P388 leukemia measured by the increase in lifespan at an intravenous dose of 30(mg/kg). The format is functional. The procedure, abridged:
as §2

Data set [22] has as its system Mus musculus. Briefly: […] anticancer activity against B6D2F-1 mice bearing P388 leukemia measured by the average weight change(g) after day 9 at an intravenous dose of 30(mg/kg). It counts as functional. In a few lines:
as §4

Data set [23] has as its system Mus musculus. Briefly: […] anticancer activity against 4 B6D2F-1 mice bearing P388 leukemia measured by the toxicity death at an intravenous dose of 30(mg/kg). The format is organism-based. The conditions noted are these: in vivo. In a few lines: as §2
Data set [24] relates to Mus musculus. Briefly: […] anticancer activity against 5 B6D2F-1 mice bearing P388 leukemia measured by the toxicity death at an intravenous dose of 22(mg/kg). Particulars: in vivo. The format is organism-based. The procedure, abridged: as §2
Data set [25] deals with Mus musculus. Briefly: […] anticancer activity against B6D2F-1 mice bearing P388 leukemia measured by the average weight change(g) after day 7 at an intravenous dose of 30(mg/kg). The format is functional. In a few lines:
as §4

Data set [26] relates to Mus musculus. Briefly: […] anticancer activity against B6D2F-1 mice bearing P388 leukemia measured by the average weight change(g) after day 9 at an intravenous dose of 22(mg/kg). It counts as functional. The procedure, abridged: as §4
In data set [27] the test system is Mus musculus. As to the kind of experiment: […] anticancer activity against B6D2F-1 mice bearing P388 leukemia measured by the average weight change(g) after day 7 at an intravenous dose of 16(mg/kg). It counts as functional. The procedure, abridged: as §3
Data set [28] relates to Mus musculus. As to the kind of experiment: […] anticancer activity against B6D2F-1 mice bearing P388 leukemia measured by the increase in lifespan at an intravenous dose of 16(mg/kg).. The format is functional. In a few lines: as §2
Data set [29] relates to Mus musculus. Briefly: […] anticancer activity against B6D2F-1 mice bearing P388 leukemia measured by the average survival time(days) at an intravenous dose of 16(mg/kg).. The format is functional. The procedure, abridged:
as §2

Data set [30] concerns Mus musculus. As to the kind of experiment: […] anticancer activity against B6D2F-1 mice bearing P388 leukemia measured by the average weight change(g) after day 9 at an intravenous dose of 16(mg/kg). It counts as functional. In a few lines:
as §4

Data set [31] has as its system Mus musculus. Briefly: […] anticancer activity against B6D2F-1 mice bearing P388 leukemia measured by the Average survival time(days) at an intravenous dose of 30(mg/kg). It counts as functional. In a few lines:
as §2

Data set [32] concerns Mus musculus. Briefly: […] anticancer activity against B6D2F-1 mice bearing P388 leukemia measured by the average body weight(g) after day 1 at an intravenous dose of 16(mg/kg).
Data set [33] relates to Mus musculus. As to the kind of experiment: […] anticancer activity against B6D2F-1 mice bearing P388 leukemia measured by the average weight change(g) after day 7 at an intravenous dose of 22(mg/kg). The format is functional. The procedure, abridged:
as §3

For data set [34], the system named is Mus musculus. As to the kind of experiment: […] anticancer activity against B6D2F-1 mice bearing P388 leukemia measured by the Average survival time(days) at an intravenous dose of 22(mg/kg). The format is functional. In a few lines:
as §2

Data set [35] has as its system Mus musculus. Briefly: […] anticancer activity against B6D2F-1 mice bearing P388 leukemia measured by the average weight change(g) after day 11 at an intravenous dose of 30(mg/kg). The format is functional. The procedure, abridged: as §3
Data set [36] has as its system Mus musculus. Briefly: […] anticancer activity against B6D2F-1 mice bearing P388 leukemia measured by the average weight change(g) after day 11 at an intravenous dose of 16(mg/kg). The format is functional. In a few lines:
as §3

The test system of data set [37] is Mus musculus. As to the kind of experiment: […] anticancer activity against B6D2F-1 mice bearing P388 leukemia measured by the increase in lifespan at an intravenous dose of 22(mg/kg). It counts as functional. The procedure, abridged: as §2
Data set [38] concerns Mus musculus. As to the kind of experiment: […] anticancer activity against 5 B6D2F-1 mice bearing P388 leukemia measured by the toxicity death at an intravenous dose of 16(mg/kg).. The format is organism-based. The conditions noted are these: in vivo. The procedure, abridged: as §2
Data set [39] deals with Mus musculus. Briefly: […] anticancer activity against B6D2F-1 mice bearing P388 leukemia measured by the average weight change(g) after day 11 at an intravenous dose of 22(mg/kg). It counts as functional. In a few lines: as §3

With `CCOC(=O)Nc1cc(CO)cc(Nc2c3cccc(C)c3nc3c(C(=O)NCCN(C)C)cccc23)c1`, the IC50 with HL-60 [1] amounted to 2.3 nM.

In the case of `COc1cc(NS(C)(=O)=O)ccc1Nc1c2ccccc2nc2ccccc12` [AMSACRINE], the Increase in life-span is 19% in the data set with Mus musculus [2], 91% with Mus musculus [4] and 120% in the data set with Mus musculus [15]. Besides, the Body weight is 22.7 g in the data set with Mus musculus [3], 24.5 g in the data set on Mus musculus [11] and 22.8 g with Mus musculus [13]. In addition, the figures for the Average survival in the data set on Mus musculus [5], in the data set on Mus musculus [12] and with Mus musculus [14] were 14.1 days, 12.2 days and 7.6 days, respectively. Besides, the Average weight change in the data set with Mus musculus [6] is recorded as -4.3 g; in the data set on Mus musculus [7] it was -3.2 g; in the data set on Mus musculus [8], -1.4 g; in the data set on Mus musculus [9], -0.7 g; in the data set with Mus musculus [10], -2.1 g; in the data set on Mus musculus [16], -3.8 g. Also, the Average weight change in the data set with Mus musculus [17] is listed as 0.1 g.

As for `Nc1cc(CO)cc(Nc2c3ccccc3nc3ccccc23)c1`, the Body weight is 23.8 g in the data set on Mus musculus [18], 22.6 g in the data set with Mus musculus [20] and 23.3 g in the data set on Mus musculus [32]. The same molecule registered a concentration for half-maximal inhibition (IC50) in the data set with HL-60 [19] of 27 nM. The Increase in life-span in the data set with Mus musculus [21] is reported as 240%; with Mus musculus [28], 133%; in the data set with Mus musculus [37] it was 230%. The Average weight change was -0.1 g in the data set on Mus musculus [22]; 0.2 g with Mus musculus [25]; -1.5 g with Mus musculus [26]; 0.8 g in the data set with Mus musculus [27]; -0.5 g in the data set on Mus musculus [30]; -1.3 g with Mus musculus [33]. In addition, the results for the Average weight change in the data set with Mus musculus [35], in the data set on Mus musculus [36] and in the data set on Mus musculus [39] were -0.2 g, -2.1 g and -2.8 g, respectively. In addition, the Toxicity related death in the data set on Mus musculus [23], in the data set on Mus musculus [24] and with Mus musculus [38] was 0 in each case. The Average survival stood at 14.9 days in the data set with Mus musculus [29], 21.8 days with Mus musculus [31] and 21.1 days in the data set on Mus musculus [34].

(Values after ChEMBL document CHEMBL1132156, “Synthesis and structure-activity relationships of potential anticancer agents: alkylcarbamates of 3-(9-acridinylamino)-5-hydroxymethylaniline” (J Med Chem, 1999).)
